Drawing on ChEMBL document CHEMBL3102838, “Synthesis of RCAI-172 (C6 epimer of RCAI-147) and its biological activity” (2014), this text covers Activity and Ratio for six compounds.

Active and inactive are the calls of the source. No cut-off for these calls is given here.

Experiment [1] has as its system Mus musculus. Nature of the experiment: Immunostimulatory activity in C57BL/6 mouse autoimmune encephalomyelitis model inoculated with compound-treated GM-CSF-induced dendritic cells administered on day 3 and 5. It is filed as functional, organism-based. In outline: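 EAE in female C57BL/6 mice was induced on day 1 by subcutaneous MOG35-55/CFA emulsion at two lower-back sites, with an additional adjuvant given intraperitoneally on days 1 and 3. Bone-marrow GM-DC were raised with GM-CSF (10 ng/mL, 5 days), CD11c-enriched, then pulsed with glycolipid (100 ng/mL; 5×10^6 cells/mL, 24 h). Mice were scored daily to day 30 on a 0–5 scale in 0.5 steps.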

The subject of experiment [2] is Mus musculus. Nature of the experiment: Immunomodulatory activity in mouse assessed as reduction of IL-4 secretion at 10 ug/mL, iv relative to RCAI-147. Also on record: scale not given: the % may be the effect or the level left. It is filed as functional.
The species named for experiment [3] is Mus musculus. Nature of the experiment: Ratio for reduction of IL-4 secretion in mouse to reduction of IFNgamma secretion in mouse. It is filed as functional.
The test system of experiment [4] is Mus musculus. The experiment is described as follows: Immunomodulatory activity in mouse assessed as reduction of IL-4 secretion at 10 ug/mL, iv relative to KRN7000. It is filed as functional. Also on record: scale not given: the % may be the effect or the level left. In outline: (§1)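 Female-unspecified mice given glycolipid via tail vein: DMSO stock (1.0 mg/mL) diluted to 10 μg/mL in Dulbecco's PBS just before use; 200 μL injected (2 μg/mouse). Retro-orbital blood drawn into heparinized capillaries at set time points and plasma prepared. Plasma IFN-γ and IL-4 quantified by cytometric bead array. Means ±SD, three mice.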

In experiment [5] the test system is Mus musculus. Nature of the experiment: Immunomodulatory activity in mouse assessed as reduction of IFNgamma secretion at 10 ug/mL, iv relative to KRN7000. It is filed as functional. Also on record: scale not given: the % may be the effect or the level left. In outline: as §1
Experiment [6] has as its system Mus musculus. The experiment is described as follows: Immunomodulatory activity in mouse assessed as IL-4 secretion at 10 ug/mL, iv relative to KRN7000. It is filed as functional. In outline: as §1
The subject of experiment [7] is Mus musculus. The experiment is described as follows: Immunomodulatory activity in mouse assessed as IFNgamma secretion at 10 ug/mL, iv relative to KRN7000. It is filed as functional. In outline:
as §1

Experiment [8] relates to Mus musculus. The experiment is described as follows: Immunomodulatory activity in mouse assessed as increase in IL-4 secretion at 10 ug/mL, iv relative to KRN7000. It is filed as functional. Put shortly:
as §1

Experiment [9] has as its system Mus musculus. Nature of the experiment: Immunostimulatory activity in C57BL/6 mouse autoimmune encephalomyelitis model assessed as IL-4 secretion inoculated with compound-treated GM-CSF-induced dendritic cells administered on day 3 and 5 relative to KRN7000. It is filed as functional.
In experiment [10] the test system is Mus musculus. The experiment is described as follows: Immunostimulatory activity in C57BL/6 mouse autoimmune encephalomyelitis model assessed as decrease in IFNgamma secretion inoculated with compound-treated GM-CSF-induced dendritic cells administered on day 3 and 5 relative to KRN7000. Also on record: scale not given: the % may be the effect or the level left. It is filed as functional.

In the case of `CCCCCCCCCCCCCCCCCCCCCCC[C@@H](O)[C@@H](O)C(=O)N[C@@H](CO[C@H]1O[C@H](CO)[C@H](O)[C@H](O)[C@H]1O)[C@H](O)[C@H](O)[C@@H](O)[C@H](O)CCCCCCCCCCCC`, in the experiment on Mus musculus [1], the outcome was inactive. Moreover, the Activity with Mus musculus [2] is 61%; with Mus musculus [4] it was 35.3%; in the experiment on Mus musculus [5], 4.1%. Also, the Ratio in the experiment filed under Mus musculus [3] is 8.6.

For the compound `CCCCCCCCCCCCCCCCCCCCCCCCCC(=O)N[C@@H](CO[C@H]1O[C@H](CO)[C@H](O)[C@H](O)[C@H]1O)[C@H](O)CC[C@H](O)CCCCCCCCCCCC`, the Activity was determined as 19% in the experiment with Mus musculus [6] and 64% with Mus musculus [7].

In the case of `CCCCCCCCCCCCCCCCCCCCCCC[C@@H](O)[C@@H](O)C(=O)N[C@@H](CO[C@H]1O[C@H](CO)[C@H](O)[C@H](O)[C@H]1O)[C@H](O)[C@H](O)CCCCCCCCCCCCCC`, the Activity in the experiment on Mus musculus [7] is recorded as 41%; in the experiment on Mus musculus [8], 138%. Besides, in the experiment listed under Mus musculus [3], the Ratio is reported as 3.4.

As for `CCCCCCCCCCCCCCCCCCCCCCCCCC(=O)N[C@@H](CO[C@H]1O[C@H](CO)[C@H](O)[C@H](O)[C@H]1O)[C@H](O)CC[C@@H](O)CCCCCCCCCCCC`, the Activity with Mus musculus [6] was 75%; with Mus musculus [7] it was 160%.

With `CCCCCCCCCCCCCCCCCCCCCCC[C@@H](O)[C@@H](O)C(=O)N[C@@H](CO[C@H]1O[C@H](CO)[C@H](O)[C@H](O)[C@H]1O)[C@H](O)[C@H](O)[C@@H](O)[C@@H](O)CCCCCCCCCCCC`, the Activity with Mus musculus [9] is given as greater than 60%; in the experiment on Mus musculus [10], less than 5%; with Mus musculus [4], 70%; with Mus musculus [5], 5%. Further, the Ratio in the experiment filed under Mus musculus [3] was determined as 14.

In the case of `CCCCCCCCCCCCCCCCCCCCCC[C@@H](O)[C@@H](O)[C@@H](O)C(=O)N[C@@H](CO[C@H]1O[C@H](CO)[C@H](O)[C@H](O)[C@H]1O)[C@H](O)[C@H](O)CCCCCCCCCCCCCC`, the Activity is greater than 60% with Mus musculus [9] and less than 5% in the experiment on Mus musculus [10].
